Reference: ChEMBL document CHEMBL1121573, “2-(Aminomethyl)phenols, a new class of saluretic agents. 1. Effects of nuclear substitution” (J Med Chem, 1980)

Tested on: not listed separately
Assay: Compound administered orally at a dose of 5 mg/kg was evaluated for salidiuretic activity measured as sodium ion excretion in Rat
Type: organism-based
Parameters: dose 5 mg/kg
Conditions: Urine
Outline: (§1)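 Female Charles-River rats (150–170 g), overnight on sugar diet with water ad libitum. Compound dissolved in DMF, diluted with water containing Tween 80 (final 4% DMF), given po in 5.0 mL; concurrent vehicle placebo. Three rats per metabolism cage; 0–5 h urine analysed for Na+, K+, Cl-. Values: mequiv × 100 per cage, geometric means of three cages per dose; scored 0–6 by Na+.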

| Compound | Diuretic activity |
| --- | --- |
| CCCc1cc(I)c(O)c(CN)c1.Cl | 0.4 |
| CC(C)Cc1cc(Cl)c(O)c(CN)c1.Cl | 0.5 |
| Cl.NCc1c(O)cc(Cl)c(Cl)c1Cl | 1.4 |
| Cl.NCc1c(O)c(C(F)(F)F)cc(Cl)c1Cl | 1.4 |
| CCSc1cc(C(C)(C)C)cc(CN)c1O.Cl | 0.3 |
| CC(C)(C)c1ccc(O)c(CN)c1.Cl | 0.3 |
| CCOc1c(Cl)c(O)c(CN)c(OCC)c1Cl.Cl | 0.5 |
| CCc1ccc(O)c(CN)c1.Cl | 0.3 |

Tested on: Rattus norvegicus
Assay: Evaluated for salidiuretic activity measured as sodium ion excretion in Rat, administered orally at a dose of 50 mg/kg
Type: functional, Urine
Parameters: unit not given beside the values
Conditions: route oral
Outline: as §1

| Compound | Diuretic activity |
| --- | --- |
| CCCc1cc(I)c(O)c(CN)c1.Cl | 1.8 |
| CC(C)Cc1cc(Cl)c(O)c(CN)c1.Cl | 2.4 |
| Cl.NCc1c(O)cc(Cl)c(Cl)c1Cl | 3.3 |
| Cl.NCc1c(O)c(C(F)(F)F)cc(Cl)c1Cl | 3.3 |
| CCSc1cc(C(C)(C)C)cc(CN)c1O.Cl | 1.2 |
| CC(C)(C)c1ccc(O)c(CN)c1.Cl | 1.2 |
| CCOc1c(Cl)c(O)c(CN)c(OCC)c1Cl.Cl | 2.4 |
| CCc1ccc(O)c(CN)c1.Cl | 1.2 |

Tested on: Canis familiaris
Assay: Compound administered intravenously at a dose of 5 mg/kg was evaluated for salidiuretic activity measured as sodium ion excretion in Dog; Value ranges from 600- 799
Type: ADME, organism-based, Canis lupus familiaris, Urine
Parameters: dose 5 mg/kg, route intravenous
Conditions: in vivo, iv
Outline: (§2)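 Conditioned female mongrel dogs, postabsorptive, water-loaded (500 mL po) 1 h before sodium pentobarbital anesthesia (30 mg/kg iv). Bladder catheter; creatinine 4 g sc; phosphate–mannitol buffer pH 7.4 infused (3.0 mL/min) throughout. […] Urine Na+ measured; response scored 0–6.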

| Compound | Diuretic activity |
| --- | --- |
| CCCc1cc(I)c(O)c(CN)c1.Cl | 600 |

Tested on: Rattus norvegicus
Assay: Compound administered orally at a dose of 81 mg/kg was evaluated for salidiuretic activity measured as sodium ion excretion in Rat
Type: ADME, organism-based, Urine
Parameters: dose 81 mg/kg, route oral; unit not given beside the values
Conditions: in vivo, po
Outline: as §1

| Compound | Diuretic activity |
| --- | --- |
| CCCc1cc(I)c(O)c(CN)c1.Cl | 2.4 |
| CCSc1cc(C(C)(C)C)cc(CN)c1O.Cl | 1.5 |
| CC(C)(C)c1ccc(O)c(CN)c1.Cl | 1.5 |
| CCOc1c(Cl)c(O)c(CN)c(OCC)c1Cl.Cl | 2.9 |
| CCc1ccc(O)c(CN)c1.Cl | 1.5 |

Tested on: Canis familiaris
Assay: Compound administered intravenously at a dose of 5 mg/kg was evaluated for salidiuretic activity measured as sodium ion excretion in Dog; Value ranges from 400-599
Type: ADME, organism-based, Canis lupus familiaris, Urine
Parameters: dose 5 mg/kg, route intravenous
Conditions: in vivo, iv
Outline: as §2

| Compound | Diuretic activity |
| --- | --- |
| CC(C)Cc1cc(Cl)c(O)c(CN)c1.Cl | 400 |
| Cl.NCc1c(O)cc(Cl)c(Cl)c1Cl | 400 |
| Cl.NCc1c(O)c(C(F)(F)F)cc(Cl)c1Cl | 400 |
| CCSc1cc(C(C)(C)C)cc(CN)c1O.Cl | 400 |

Tested on: Canis familiaris
Assay: Compound administered intravenously was evaluated for salidiuretic activity measured as sodium ion excretion in Dog; Value ranges from 100-249
Type: ADME, organism-based, Canis lupus familiaris, Urine
Conditions: in vivo, iv
Outline: as §2

| Compound | Diuretic activity |
| --- | --- |
| CCc1ccc(O)c(CN)c1.Cl | 100 |

Tested on: not listed separately
Assay: Evaluated for salidiuretic activity measured as sodium ion excretion in Rat, administered orally at a dose of 16.5 mg/kg
Type: organism-based
Parameters: dose 16.5 mg/kg
Conditions: Urine
Outline: as §1

| Compound | Diuretic activity |
| --- | --- |
| CCCc1cc(I)c(O)c(CN)c1.Cl | 0.6 |
| CC(C)Cc1cc(Cl)c(O)c(CN)c1.Cl | 1.4 |
| Cl.NCc1c(O)cc(Cl)c(Cl)c1Cl | 2.7 |
| Cl.NCc1c(O)c(C(F)(F)F)cc(Cl)c1Cl | 2.7 |
| CCSc1cc(C(C)(C)C)cc(CN)c1O.Cl | 0.5 |
| CC(C)(C)c1ccc(O)c(CN)c1.Cl | 0.5 |
| CCOc1c(Cl)c(O)c(CN)c(OCC)c1Cl.Cl | 1.4 |
| CCc1ccc(O)c(CN)c1.Cl | 0.5 |

Tested on: Canis familiaris
Assay: Compound administered intravenously at a dose of 5 mg/kg was evaluated for salidiuretic activity measured as sodium ion excretion in Dog; Value ranges from 0-99
Type: ADME, organism-based, Canis lupus familiaris, Urine
Parameters: dose 5 mg/kg, route intravenous
Conditions: in vivo, iv
Outline: as §2

| Compound | Diuretic activity |
| --- | --- |
| CC(C)(C)c1ccc(O)c(CN)c1.Cl | 0 |
| CCOc1c(Cl)c(O)c(CN)c(OCC)c1Cl.Cl | 0 |
